From ChEMBL document CHEMBL5226368, “1H NMR-Based Biochemometric Analysis of Morus alba Extracts toward a Multipotent Herbal Anti-Infective” (J Nat Prod, 2023)
Values after ≈ are worked out from the molar mass of the structure shown. Active and inactive are the calls of the source. No cut-off for these calls is given here.

Key:
[1] = system: A549; experiment: Cytotoxicity against human A549 cells assessed as reduction in cell viability incubated for 72 hrs by WST-8 assay; assay type: toxicity, cell-based; conditions: a549, 72 h
In short: (§1)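 Confluent monolayers in serum-free medium with 0.2 μg/mL trypsin were exposed to six half-log concentrations (maximum 100 μM) for 72 h at 37 °C. WST-8 was added for 2 h and OD read at 450 vs 620 nm (NADH activity). After PBS washes, crystal violet staining was used for viability. At least three assays were run.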

[2] = system: Calu-3; experiment: Cytotoxicity against human Calu-3 cells assessed as reduction in cell viability incubated for 72 hrs by WST-8 assay; assay type: toxicity, cell-based; conditions: calu-3, 72 h; in short: as §1
[3] = system: Streptococcus pneumoniae; experiment: Antibacterial activity against Streptococcus pneumoniae DSM20566 assessed as inhibition of bacterial growth incubated for 24 hrs by broth microdilution assay; assay type: functional
In short: (§2)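 S. pneumoniae was tested by broth microdilution in Todd Hewitt broth with yeast extract. Double-concentrated half-log dilutions (duplicates) were combined 1:1 by volume with inoculum at 2×10^5 CFU/mL, then held 24 h at 37 °C under 5% CO2. MIC was the lowest concentration without visible growth, averaged over three assays. Ampicillin and rifampicin served as references.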

[4] = system: Streptococcus pneumoniae; experiment: Antibacterial activity against Streptococcus pneumoniae D39 assessed as inhibition of bacterial growth incubated for 24 hrs by broth microdilution assay; assay type: functional; in short: as §2
[5] = system: Staphylococcus aureus; experiment: Antibacterial activity against Staphylococcus aureus ATCC43000 assessed as inhibition of bacterial growth incubated for 24 hrs by broth microdilution assay; assay type: functional
In short: (§3)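 Broth microdilution on S. aureus in brain-heart-infusion broth. Double-concentrated half-log dilutions (duplicates) mixed with an equal volume of bacterial suspension at 2×10^5 CFU/mL. Incubated 24 h at 37 °C, 5% CO2. MIC read as the lowest concentration with no visible growth. Reported as mean MIC of three assays. Ampicillin and rifampicin served as references.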

[6] = system: Staphylococcus aureus; experiment: Antibacterial activity against Staphylococcus aureus ATCC25923 assessed as inhibition of bacterial growth incubated for 24 hrs by broth microdilution assay; assay type: functional; in short: as §3
[7] = system: Influenza A virus; experiment: Antiviral activity against Influenza A virus; assay type: functional, organism-based

Row | Structure (SMILES) | Activity [1] | Activity [2] | MIC [3] | MIC [4] | MIC [5] | MIC [6] | Activity [7]
1 | CC(C)=CCCC1=C[C@H](c2c(O)cc3c(c2O)C(=O)C[C@@H](c2ccc(O)cc2O)O3)[C@@H](C(=O)c2ccc(O)cc2O)[C@H](c2ccc(O)cc2O)C1 | Non-Toxic | Non-Toxic | 3.16 µM (≈ 2.2 µg/mL) | 3.16 µM (≈ 2.2 µg/mL) | 10 µM (≈ 6.95 µg/mL) | 10 µM (≈ 6.95 µg/mL) | 
2 | CO[C@H]1/C=C/O[C@@]2(C)Oc3c(C)c(O)c4c(O)c(c(/C=N/N5CCN(C)CC5)c(O)c4c3C2=O)NC(=O)/C(C)=C\C=C\[C@H](C)[C@H](O)[C@@H](C)[C@@H](O)[C@@H](C)[C@H](OC(C)=O)[C@@H]1C [RIFAMPIN] |  |  | 0.02 µM (≈ 0.0165 µg/mL) |  | 15.4 µM (≈ 12.7 µg/mL) | 1 µM (≈ 0.823 µg/mL) | 
3 | CC1(C)S[C@@H]2[C@H](NC(=O)[C@H](N)c3ccccc3)C(=O)N2[C@H]1C(=O)O [AMPICILLIN] |  |  |  | 0.02 µM (≈ 0.00699 µg/mL) |  |  | 
4 | CC(C)=CC[C@]12Oc3cc(O)c([C@H]4C=C(C)C[C@H](c5ccc(O)cc5O)[C@H]4C(=O)c4ccc(O)cc4O)c(O)c3C(=O)[C@@]1(O)Oc1cc(O)ccc12 [SANGGENON C] | Non-Toxic | Non-Toxic | 2.08 µM (≈ 1.47 µg/mL) | 1.72 µM (≈ 1.22 µg/mL) | 3.16 µM (≈ 2.24 µg/mL) | 3.16 µM (≈ 2.24 µg/mL) | 
5 | CC(C)=CCC12Oc3cc(O)c(C4C=C(C)CC(c5ccc(O)cc5O)C4C(=O)c4ccc(O)cc4O)c(O)c3C(=O)C1(O)Oc1cc(O)ccc12 (stereo not drawn) | Non-Toxic | Non-Toxic | 3.16 µM (≈ 2.24 µg/mL) | 3.16 µM (≈ 2.24 µg/mL) | 10 µM (≈ 7.09 µg/mL) | 10 µM (≈ 7.09 µg/mL) | inactive
